# Assay results published in paper PMC3817951 (Journal of immunology (Baltimore, Md. : 1950), 2013).
# Several values for one entry are separate records, joined by “and”; a condition that tells them apart may be missing. Equal values may be shown once. Entries after “also recorded” stand apart in the source; their conditions may differ. Read-outs that look alike come from different tables or passages of the source.
# How the values were obtained:
# CD1d [1] = test: Cellular assay of stability of the glycolipid-CD1d complex; type: cell-based, mouse; conditions: BMDCs loaded 100 ng/mL 20 hours, wash-off 4h to 48h
# Procedure, shortened: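 BMDCs grown 10 days with GM-CSF, then pulsed 20 h with 100 ng/mL glycolipid and washed. Cells were held in medium for 4–48 h, and released glycolipid was washed off. They were then co-cultured with 2C12 hybridoma (5×10^4 hybridoma:10^5 BMDCs, cDMEM, 37°C). IL-2 in the medium, normalised to the 4 h point, indicates remaining loaded CD1d. Mean ± s.e.m., n=6.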
# CD1d [2] = conditions: compared with CD1d-α-GalCer complexes; cited from earlier work
# [3] = system: murine iNKT hybridoma N38-2C12 (Vα14Vβ8.2b); test: In vitro stimulation of iNKT hybridoma 2C12 with glycolipid pulsed BMDCs; type: cell-based, mouse; conditions: for IL-2 production (ELISA): BMDCs loaded 100 ng/ml for 20 h, co-culture with 2C12 for 16 hours
# Procedure, shortened: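 Hybridoma kept in cDMEM (DMEM, 10% FCS, glutamine, pen/strep, 2-mercaptoethanol). BMDCs grown 10 days with GM-CSF, pulsed 20 h with 100 ng/ml glycolipid. 5×10^4 hybridoma cells plus 10^5 BMDCs at 37°C. Secreted IL-2 by ELISA at 16 h (n=6). Intracellular IL-2 at 4 h. TCRβ by flow at 24 h with CD45.1 BMDCs, gated CD45.2+CD45.1−7AAD−.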
# iNKT cells [4] = type: in vivo, C57BL/6 mice; conditions: for serum IFN-γ levels / serum IL-12 levels: 16 hours after injection of 5 μg glycolipid (i.p.)
# Procedure, shortened: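 C57BL/6 mice aged 5–12 weeks received 5 μg glycolipid i.p. in PBS. Glycolipid solubilised in PBS or vehicle (sucrose/deoxycholate/Tween 20), heated 20 min at 80°C, sonicated 10 min. Serum cytokines measured 16 h after injection. Mean ± s.e.m. of at least sixteen mice, pooled from two independent experiments.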
# [5] = system: spleen DCs (CD11c CD11b double positive); test: Co-stimulatory marker expression on spleen DCs; type: in vivo, mouse
# TCR = test: Surface plasmon resonance: TCR binding to mCD1d-glycolipid complexes; set-up: species or system mouse; conditions: for Kd: SPR, TCR towards glycolipid presented by mCD1d, 25°C, Langmuir 1:1 model
# Procedure, shortened: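 Biotinylated birA-tagged mouse CD1d loaded overnight with 6-fold molar excess glycolipid (DMSO stock 1 mg/ml). 500–600 RU of complex captured on streptavidin chip. TCR injected at 0.0156–2 μM in 10 mM Hepes, 150 mM NaCl, 3 mM EDTA, pH 7.4, for 1.5–3 min. Dissociation 45 min at 25°C. Empty-CD1d reference subtracted, Langmuir 1:1 fit. Three runs, separate TCR preparations.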
# iNKT cells [6] = type: in vivo, C57BL/6 mice; conditions: for IFN-γ levels (Figure 2 panel b, IL-12 panel): at 16 hours
# B16 melanoma cells = test: B16 melanoma lung metastasis model; type: in vivo, mice; conditions: 10 000 BMDCs loaded with glycolipid
# Procedure, shortened: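 C57BL/6 mice aged 5–12 weeks. B16 cells grown in advanced RPMI with 10% FCS, glutamine and pen/strep, lifted with cell dissociation buffer and washed twice. 2x10^5 or 4x10^5 cells were injected i.v. into the tail vein within 30 min of harvest. Glycolipid-pulsed BMDCs given i.v. (6x10^4 or 1x10^4). Mice killed at day 14 and lungs removed for scoring.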
# human iNKT cells = type: cell-based
# Procedure, shortened: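 Sorted, expanded iNKT cells from healthy adult donors. Autologous PBMCs isolated by density centrifugation, incubated overnight with glycolipid (100 ng/ml), washed and irradiated (40 Gy). 5x10^4 iNKT cells cultured with 10^5 PBMCs in RPMI 1640 plus 10% human AB serum, pyruvate, non-essential amino acids and pen/strep. Supernatant cytokines at 24 h by cytometric bead array. Data pooled from two experiments, two donors.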
# [7] = 600 000 glycolipid-pulsed BMDCs, at 16 and 24 hours
# [8] = 600 000 glycolipid-pulsed BMDCs
# [9] = 100 ng/ml loading, 24hrs, compared to α-GalCer
# [10] = 10 000 pulsed BMDCs, 16 hours, compared to NU-α-GalCer and α-GalCer
SMILES,IL-2 production (ELISA) [3],serum IFN-γ levels (iNKT cells [4]),serum IL-12 levels (iNKT cells [4]),Kd (TCR),serum IFN-γ levels (iNKT cells [6]; [7]),"IFN-γ levels (Figure 2 panel b, IL-12 panel) (iNKT cells [6]; [8])",lung nodules / anti-metastatic activity (B16 melanoma cells),also measured
CCCCCCCCCCCCCCCCCCCCCCCCCC(=O)NC(CC1OC(CO)C(O)C(O)C1O)C(O)C(O)CCCCCCCCCCCCCC (stereo not drawn) [α-C-GalCer],higher IL-2 levels,,,,,,,"stability of glycolipid-CD1d complex (IL-2 normalized to 4 hours after wash off) (CD1d [1]): much slower decay compared to α-GalCer; half-life in vivo of complex with CD1d (CD1d [2]): much longer half-life in vivo; TCRβ expression ([3]; 2C12, 24 hours after coculture with glycolipid-pulsed CD45.1 BMDCs): clear TCRb downregulation"
"CCCCCCCCCCCCCCCCCCCCCCCCCC(=O)N[C@@H](CO[C@H]1O[C@H](CO)[C@H](O)[C@H](O)[C@H]1O)[C@H](O)[C@H](O)CCCCCCCCCCCCCC [α-GalCer, alpha galactosyl ceramide, reference compound]",,significantly lower,significantly lower,26 nM and 26.4 nM,,,,CD80 and CD86 expression ([5]; dendritic cell surface): induced upregulation of both CD80 and CD86
"CCCCCCCCCCCCCCCCCCCCCCCCCC(=O)N[C@@H](CO[C@H]1O[C@H](COC(=O)Nc2cccc3ccccc23)[C@H](O)[C@H](O)[C@H]1O)[C@H](O)[C@H](O)CCCCCCCCCCCCCC [NC-α-GalCer, α-GalCer-6″-(1-naphthyl)carbamate]",significantly differ from α-GalCer,,,37 nM and 37.1 nM,,,,
"CCCCCCCCCCCCCCCCCCCCCCCCCC(=O)N[C@@H](CO[C@H]1O[C@H](COC(=O)Nc2ccc(Cl)cc2)[C@H](O)[C@H](O)[C@H]1O)[C@H](O)[C@H](O)CCCCCCCCCCCCCC [4ClPhC-α-GalCer, α-GalCer-6″-(4-chlorophenyl)carbamate]",significantly differ from α-GalCer,,,49.3 ± 0.3 nM,significantly higher compared to NU-α-GalCer,significantly higher compared to α-GalCer,,reduced binding affinity (TCR; 49 nM vs. 25 nM): 2 fold
"CCCCCCCCCCCCCCCCCCCCCCCCCC(=O)N[C@@H](CO[C@H]1O[C@H](CNC(=O)Nc2cccc3ccccc23)[C@H](O)[C@H](O)[C@H]1O)[C@H](O)[C@H](O)CCCCCCCCCCCCCC [NU-α-GalCer, α-GalCer-6″-(1-naphthyl)urea]",higher IL-2 levels; also recorded: significantly differ from α-GalCer,significantly lower; also recorded: comparable or slightly lower,,,significantly higher compared to α-GalCer,significantly higher compared to α-GalCer,significantly stronger compared to α-GalCer,
"CCCCCCCCCCCCCCCCCCCCCCCCCC(=O)N[C@@H](CO[C@H]1O[C@H](COC(=O)Nc2ccncc2)[C@H](O)[C@H](O)[C@H]1O)[C@H](O)[C@H](O)CCCCCCCCCCCCCC [PyrC-α-GalCer, α-GalCer-6″-(pyridin-4-yl)carbamate]",significantly differ from α-GalCer,,significantly higher IL-12 levels than NU-α-GalCer,25 ± 3 nM,significantly higher compared to NU-α-GalCer,,superior in preventing tumor metastasis; also recorded: reduce the amount of noduli even significantly better,"IFN-γ production (human iNKT cells; [9]): slightly elevated; IL-4 production (human iNKT cells; [9]): less production; IL-12 production (human iNKT cells; [9]): slightly elevated; IL-13 production (human iNKT cells; [9]): less production; Th1-biased cytokine secretion (human iNKT cells; purified human iNKT cells, more IFN-γ and IL-12 and less IL-4 and IL-13 compared to α-GalCer): able to induce Th1-biased cytokine secretion; increase of IL-12 levels (iNKT cells [4]; PyrC-α-GalCer administration, mode and comparator not stated at place): 10 fold; CD40 and OX40L expression ([5]; spleen DCs): induces early CD40 and OX40L upregulation; serum IFN-γ levels (iNKT cells [6]; [10]): significantly higher; serum IL-12 levels (iNKT cells [6]; [10]): significantly higher; serum IL-12 levels (iNKT cells [6]; [7]): even after 24 hours markedly higher than for NU-α-GalCer; also recorded: significantly higher compared to NU-α-GalCer; course of IFN-γ level over time (iNKT cells [6]; glycolipid pulsed BMDCs, in contrast to 4ClPhC-α-GalCer and NU-α-GalCer): increased up to 24 hours after injection"
